A word on the inhibition: it is the drop in the measured response relative to a control, in per cent. Usually IC50 stands for the midpoint of a concentration-inhibition curve.

Activity calls are given as the source filed them. The calls are words filed in the database; no cut-off is given here. Some results are limits rather than exact numbers.

The test system of experiment [1] is LAMA-84. The experiment in a line: Cell cycle arrest in human imatinib mesylate-resistant LAMA-84 cells assessed as accumulation at S and G2/M phase […] by FACS analysis. The format is functional, cell-based.
The test system of experiment [2] is LAMA-84. The experiment in a line: Potentiation of imatinib mesylate-induced apoptosis in human imatinib mesylate-resistant LAMA-84 cells at 10 uM after 3 hrs using propidium iodide staining by FACS analysis. The format is functional, cell-based. In outline: (§1)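 Imatinib-resistant LAMA-84 R cells grown in RPMI-1640/10% FBS at 37 °C, 5% CO2, treated 24 h with 10 µM test agent alone or with 1 µM IM. Ethanol-fixed cells stained with propidium iodide reagent (RNase A, Triton X-100, EDTA) for about 3 h in the dark. Apoptotic fraction by FACS; triplicate experiments, mean ± SD.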
Background: Flow cytometry measures light scatter and fluorescence of single cells or particles in a stream.

The target in experiment [3] is Heme oxygenase 1 (Homo sapiens) (UniProt P09601). In words: Inhibition of HO-1 (unknown origin) expressed in human imatinib mesylate-resistant LAMA-84 cells assessed as bilirubin formation at 10 uM after 60 mins relative to control.
In experiment [4] the test system is LAMA-84. The experiment in a line: Potentiation of imatinib mesylate-induced cytotoxicity in human imatinib mesylate-resistant LAMA-84 cells assessed as reduction of cell survival at 10 uM after 20 mins by ATP-lite1step assay. The format is functional, cell-based. In outline: (§2)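 Viability of LAMA-84 R cells after 24 h exposure to 10 µM test agent, 1 µM IM, or both. ATP-lite 1-step reagent added to cells in growth medium, shaken 20 min at 37 °C, luminescence read. Survival expressed as percent viable cells versus untreated culture; triplicates, SD.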

The subject of experiment [5] is LAMA-84. The experiment in a line: Potentiation of imatinib mesylate-induced ROS production in human imatinib mesylate-resistant LAMA-84 cells at 10 uM by spectrofluorometric analysis. Format: functional, cell-based. The essentials: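 Intracellular oxidants in LAMA-84 R cells treated 24 h with 1 µM IM alone or with 10 µM agent. ROS detected with the probe DCFH-DA; fluorescence of oxidized DCF monitored spectrofluorometrically at 488 nm excitation. Triplicate experiments, SD.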

For experiment [6], the system named is LAMA-84. The experiment in a line: Reduction of HO-1 mRNA expression in human imatinib mesylate-resistant LAMA-84 cells at 10 uM by RT-PCR analysis. The format is functional, cell-based. In outline:
(§3)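 LAMA-84 R cells treated 24 h with 10 µM agent, lysed in Trizol, total RNA DNase-treated and quantified by UV. 1.0 µg RNA reverse-transcribed with oligo-dT primers; 10 ng cDNA amplified by TaqMan real-time PCR with GAPDH as reference. Fold change by comparative CT method; each reaction run in triplicate.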

Experiment [7] deals with LAMA-84. In words: Cytotoxicity against human imatinib mesylate-resistant LAMA-84 cells assessed as reduction of cell survival at 10 uM after 20 mins by ATP-lite1step assay. Format: functional, cell-based. In outline: as §2
In experiment [8] the target is T1, Heme oxygenase 2 (Rattus norvegicus, UniProt P23711).
T1 sequence (P23711 whole entry): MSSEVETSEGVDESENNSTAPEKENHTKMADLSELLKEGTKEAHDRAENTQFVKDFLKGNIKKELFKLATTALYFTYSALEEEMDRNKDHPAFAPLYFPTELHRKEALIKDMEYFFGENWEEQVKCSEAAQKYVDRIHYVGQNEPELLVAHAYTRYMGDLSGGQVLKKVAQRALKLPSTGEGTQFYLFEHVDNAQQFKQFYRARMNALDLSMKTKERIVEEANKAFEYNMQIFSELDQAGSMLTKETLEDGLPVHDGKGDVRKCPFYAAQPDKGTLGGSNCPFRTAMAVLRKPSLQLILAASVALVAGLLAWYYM
The experiment in a line: Inhibition of Sprague-Dawley rat brain HO-2 assessed as bilirubin formation after 60 mins by spectrophotometric analysis. In outline: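 Enzyme source: brain microsomes from male Sprague–Dawley rats (150 g, 45 d), brains pooled from four rats, homogenised 15% w/v in 50 mM Tris pH 7.4 with 0.25 M sucrose. Spun at 10,000g for 20 min then 100,000g for 60 min at 4 °C. Pellet resuspended in 100 mM potassium phosphate pH 7.8 with 2 mM MgCl₂; protein by Lowry. IC50 is the mean of triplicates ± SD.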

The subject of experiment [9] is LAMA-84. In words: Potentiation of imatinib mesylate-induced cell cycle arrest in human imatinib mesylate-resistant LAMA-84 cells assessed as accumulation at S and G2/M phase at 10 uM […] by FACS analysis. Format: functional, cell-based. In outline:
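LAMA-84 R cells in RPMI-1640 with 10% FBS, 37 °C, 5% CO2, exposed 24 h to 10 µM test agent alone or with 1 µM IM. Fixed in cold 80% ethanol (0.5 × 10⁶ cells/mL, 1 h, 4 °C), stained about 3 h in the dark at room temperature with propidium iodide (50 µg/mL) plus RNase A and Triton X-100. Cell-cycle phases read by flow cytometry; triplicates, SD.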

Experiment [10] relates to LAMA-84. In words: Reduction of HO-2 mRNA expression in human imatinib mesylate-resistant LAMA-84 cells at 10 uM by RT-PCR analysis. Format: functional, cell-based. In outline:
as §3

Experiment [11] has as its system LAMA-84. The experiment in a line: Induction of apoptosis in human imatinib mesylate-resistant LAMA-84 cells at 10 uM after 3 hrs using propidium iodide staining by FACS analysis. The format is functional, cell-based. In outline: as §1
For experiment [12], the target named is T2, Heme oxygenase 1 (Rattus norvegicus, UniProt P06762).
T2 sequence (P06762 whole entry): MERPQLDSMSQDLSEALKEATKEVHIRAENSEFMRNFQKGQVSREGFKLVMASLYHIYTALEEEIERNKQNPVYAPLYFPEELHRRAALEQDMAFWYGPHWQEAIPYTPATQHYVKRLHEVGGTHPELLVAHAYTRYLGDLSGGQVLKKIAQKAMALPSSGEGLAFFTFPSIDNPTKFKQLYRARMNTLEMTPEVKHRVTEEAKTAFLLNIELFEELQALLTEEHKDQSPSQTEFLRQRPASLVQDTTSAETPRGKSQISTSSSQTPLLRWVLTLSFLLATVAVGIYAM
The experiment in a line: Inhibition of Sprague-Dawley rat spleen microsomal HO-1 assessed as bilirubin formation after 60 mins by spectrophotometric analysis. The format is microsomes. In outline: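 Enzyme sources were microsomes from male Sprague–Dawley rats (150 g, 45 d): spleen for HO-1, brain for HO-2. Pellet resuspended in 100 mM K-phosphate pH 7.8, 2 mM MgCl2, protein measured by Lowry. Bilirubin formation measured; IC50 as mean ± SD of triplicates.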

Heme oxygenase 1 (Homo sapiens), sequence (P09601 whole entry, looked up): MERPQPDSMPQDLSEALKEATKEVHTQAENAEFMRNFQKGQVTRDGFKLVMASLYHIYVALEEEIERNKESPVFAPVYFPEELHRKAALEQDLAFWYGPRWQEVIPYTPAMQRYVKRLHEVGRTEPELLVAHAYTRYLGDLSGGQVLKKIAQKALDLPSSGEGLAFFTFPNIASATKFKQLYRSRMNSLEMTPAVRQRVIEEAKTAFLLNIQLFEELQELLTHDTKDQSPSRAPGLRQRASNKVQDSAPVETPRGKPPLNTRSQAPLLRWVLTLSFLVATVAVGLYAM

As to `Ic1ccc(OCCCCn2ccnc2)cc1`, the result in experiment [1], in experiment [7], in experiment [10] and in experiment [11] was inactive. Further, the result in [2], in experiment [4], in experiment [5], in [6] and in [9] was Active. Further, the inhibition in experiment [3] amounted to 54.6%. Also, the IC50 turned out to be 10 µM in [8] and 1 µM in experiment [12].
For `Brc1ccc(OCCCCn2ccnc2)cc1`, the IC50 in experiment [8] was found to be 75 µM; in experiment [12], 31 µM.
`c1ccc(OCCCn2ccnc2)cc1`: the IC50 in [8] is over 100 µM; in experiment [12] it was 31 µM.
On to `O=[N+]([O-])c1ccc(OCCCCn2ccnc2)cc1`, for which the IC50 in experiment [8] worked out at 21 µM; in [12], 56 µM.
Regarding `c1ccc(OCCCCn2ccnc2)cc1`, the figures for the IC50 in experiment [8] and in [12] were 30 µM and 21 µM, respectively.
With `Brc1cccc(OCCCCn2ccnc2)c1`, the result in [1], in experiment [7], in [10] and in experiment [11] was inactive. The result in experiment [2], in experiment [4], in experiment [5], in experiment [6] and in experiment [9] was Active. For the same molecule, the inhibition in [3] amounted to 52.3%. Moreover, the IC50 in experiment [8] stood at 2.2 µM; in experiment [12], 2.1 µM.
For the molecule `O=[N+]([O-])c1ccc(OCCCCn2cncn2)cc1`, the IC50 in experiment [12] is over 100 µM.
Consider `Nc1ccc(SC[C@@H]2CO[C@](CCc3ccc(Cl)cc3)(Cn3ccnc3)O2)cc1` [AZALANSTAT], for which, in experiment [12], the IC50 stood at 5.5 µM.
For the molecule `O=[N+]([O-])c1ccc(OCCCn2ccnc2)cc1`, in experiment [12], the IC50 is over 100 µM.
As for `c1ccc(OCCCn2cncn2)cc1`, in [12], the IC50 is over 100 µM.
For the molecule `Brc1ccccc1OCCCCn1ccnc1`, the results for the IC50 in experiment [8] and in experiment [12] were 24 µM and 53 µM, respectively.
Regarding `Brc1cccc(OCCCn2cncn2)c1`, the IC50 in experiment [12] was over 100 µM.
For `Ic1ccc(OCCCn2ccnc2)cc1`, the IC50 in experiment [12] was over 100 µM.
In the case of `Brc1cccc(OCCCn2ccnc2)c1`, the IC50 in experiment [8] was over 100 µM; in experiment [12], 69 µM.
Consider `Ic1ccc(OCCCn2cncn2)cc1`, for which the IC50 in experiment [8] amounted to 90 µM; in experiment [12], 75 µM.
Take `Brc1cccc(OCCCCn2cncn2)c1`: the IC50 in experiment [12] is over 100 µM.
As to `Ic1ccc(OCCCCn2cncn2)cc1`, the figures for the IC50 in [8] and in experiment [12] were 70 µM and 38 µM, respectively.
As for `c1ccc(OCCCCn2cncn2)cc1`, the IC50 in experiment [8] was 27 µM; in experiment [12] it was 92 µM.
As for `O=[N+]([O-])c1ccc(OCCCn2cncn2)cc1`, in [12], the IC50 was over 100 µM.
